pIC50: −log10 of the molar value. In brackets after ≈: the same amount, converted by molar mass. Activity calls are given as the source filed them. The calls are words filed in the database; no cut-off is given here.
Legend:
Nakaseomyces glabratus = experiment: Antifungal activity against Candida glabrata assessed as inhibition of fungal growth; type: functional
In short: (§1)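 MIC by DIN 58940-84 broth dilution, strains kept in log phase at 28 °C in yeast extract/peptone/glucose medium, 0.5 McFarland standard. Compounds in ethanol stock 0.8 mg/mL, tested at 50, 25 and 12.5 µg/mL in duplicate wells. Controls: sterility, ethanol-only, clotrimazole 0.5 µg/mL, ketoconazole series. MIC = lowest concentration giving visibly complete growth inhibition.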

[1] = biological target: 3-beta-hydroxysteroid-Delta(8),Delta(7)-isomerase (Homo sapiens, UniProt Q15125); experiment: Inhibition of delta8,7-sterol isomerase-mediated cholesterol biosynthesis in human HL60 cells assessed as increase in zymostenol accumulation; type: cell-based; conditions: for inhibition: HL-60
Chain of 3-beta-hydroxysteroid-Delta(8),Delta(7)-isomerase (Q15125 whole entry): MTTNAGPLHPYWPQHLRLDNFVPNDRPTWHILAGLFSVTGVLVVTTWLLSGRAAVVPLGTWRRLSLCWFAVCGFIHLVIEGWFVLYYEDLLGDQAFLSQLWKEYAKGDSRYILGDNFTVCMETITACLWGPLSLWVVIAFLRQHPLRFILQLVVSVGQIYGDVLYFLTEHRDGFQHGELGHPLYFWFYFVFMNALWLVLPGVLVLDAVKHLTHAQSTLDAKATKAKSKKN
In short: (§2)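 HL-60 cells (10^6) incubated 24 h at 37 °C, 5% CO2 in lipid-free medium with 1% LPDS, with compound in ethanol at final 1 or 50 µM. Cells were then saponified in 1 M NaOH at 70 °C for 60 min, extracted into TBME with cholestane internal standard, and silylated with TSIM. The sterol pattern was read by GC-MS full scan, with sterols identified by retention time and MS against authentic samples.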

Saccharomyces cerevisiae = experiment: Antifungal activity against Saccharomyces cerevisiae assessed as inhibition of fungal growth; type: functional; in short: as §1
Yarrowia lipolytica = experiment: Antifungal activity against Yarrowia lipolytica assessed as inhibition of fungal growth; type: functional; in short: as §1
HL-60 = experiment: Cytotoxicity against human HL60 cells by MTT assay; type: cell-based
In short: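 Human leukemia HL-60 cells, kept in RPMI 1640 with 10% FBS without antibiotics at 37 °C, 5% CO2. Cytotoxicity by standard Mosmann MTT test. IC50 from dose-response curves run in triplicate, reported with 95% confidence interval and R2.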

[2] = Selectivity index, ratio of cytotoxic IC50 against human HL60 cells to IC50 for delta8,7-sterol isomerase-mediated cholesterol biosynthesis in human HL60 cells; type: functional, HL-60
In short: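 Cytotoxicity IC50 from the HL-60 MTT test, in triplicate. Cholesterol biosynthesis IC50 came from HL-60 cells given graded inhibitor concentrations for 24 h in lipid-free medium with 1% LPDS plus 2-13C-acetate at final 62.5 µg/mL. Labelled cholesterol was measured by GC-MS (ions 372–379, 462–469), normalised to Bradford protein, and % inhibition fitted sigmoidally with bottom 0, in triplicate.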

[3] = biological target: 3-beta-hydroxysteroid-Delta(8),Delta(7)-isomerase/Delta(24)-sterol reductase (Homo sapiens) (UniProt Q15125+Q15392); experiment: Inhibition of Delta(8)-Delta(7) sterol isomerase/Delta(24)-sterol reductase-mediated cholesterol biosynthesis in human HL60 cells assessed as increase in zymostenol and zymosterol accumulation; type: cell-based; conditions: HL-60; in short: as §2
Chain of 3-beta-hydroxysteroid-Delta(8),Delta(7)-isomerase/Delta(24)-sterol reductase (Homo sapiens) (Q15125 whole entry, looked up): as the sequence (Q15125 whole entry) above
Chain of 3-beta-hydroxysteroid-Delta(8),Delta(7)-isomerase/Delta(24)-sterol reductase (Homo sapiens) (Q15392 whole entry, looked up): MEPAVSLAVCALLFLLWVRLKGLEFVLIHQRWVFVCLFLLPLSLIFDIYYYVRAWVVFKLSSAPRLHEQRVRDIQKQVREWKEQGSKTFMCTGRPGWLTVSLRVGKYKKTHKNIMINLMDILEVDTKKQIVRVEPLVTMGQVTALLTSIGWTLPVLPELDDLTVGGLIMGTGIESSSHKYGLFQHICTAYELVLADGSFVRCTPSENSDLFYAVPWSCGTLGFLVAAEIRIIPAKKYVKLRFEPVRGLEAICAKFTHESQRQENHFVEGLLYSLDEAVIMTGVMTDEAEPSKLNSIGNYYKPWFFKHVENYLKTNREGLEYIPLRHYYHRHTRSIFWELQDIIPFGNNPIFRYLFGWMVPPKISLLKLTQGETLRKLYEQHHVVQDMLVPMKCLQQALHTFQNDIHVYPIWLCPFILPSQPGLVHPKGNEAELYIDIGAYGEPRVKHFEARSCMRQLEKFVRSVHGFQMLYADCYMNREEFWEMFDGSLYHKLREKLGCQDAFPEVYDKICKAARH

SMILES	MIC (Nakaseomyces glabratus) [µg/mL]	inhibition [1]	MIC (Saccharomyces cerevisiae) [µg/mL]	MIC (Yarrowia lipolytica) [µg/mL]	pIC50 (HL-60)	pIC50 [1]	Ratio IC50 [2]	inhibition [3]
CC(C)CCC[C@@H](C)[C@H]1CC[C@@]2(C)C(=O)[C@@H](N3C(C)COCC3C)CC[C@]12C (stereo not given in full)	25 (≈ 63.8 µM)	inactive	25 (≈ 63.8 µM)	25 (≈ 63.8 µM)	–	–	–	–
CC(C)CCC[C@@H](C)[C@H]1CC[C@@]2(C)[C@@H](O)[C@@H](N)CC[C@]12C	25 (≈ 84.6 µM)	–	25 (≈ 84.6 µM)	25 (≈ 84.6 µM)	4.96	6.24	–	–
C=CCCCN[C@H]1CC[C@]2(C)[C@@H]([C@H](C)CCCC(C)C)CC[C@@]2(C)[C@@H]1O	25 (≈ 68.8 µM)	inactive	25 (≈ 68.8 µM)	25 (≈ 68.8 µM)	–	–	–	–
CC(C)CCC[C@@H](C)[C@H]1CC[C@@]2(C)[C@@H](O)[C@@H](NCc3ccc(Cl)cc3Cl)CC[C@]12C	25 (≈ 55 µM)	–	25 (≈ 55 µM)	25 (≈ 55 µM)	–	–	–	–
COc1ccc(CN[C@H]2CC[C@]3(C)[C@@H]([C@H](C)CCCC(C)C)CC[C@@]3(C)[C@H]2O)c(OC)c1	25 (≈ 56.1 µM)	–	25 (≈ 56.1 µM)	25 (≈ 56.1 µM)	–	–	–	–
CC(C)CCC[C@@H](C)[C@H]1CC[C@@]2(C)[C@@H](O)[C@@H](N(C)C)CC[C@]12C	25 (≈ 77.3 µM)	–	25 (≈ 77.3 µM)	25 (≈ 77.3 µM)	4.77	6.24	–	–
C=CCCCN[C@H]1CC[C@]2(C)[C@@H]([C@H](C)CCCC(C)C)CC[C@@]2(C)[C@H]1O	25 (≈ 68.8 µM)	–	25 (≈ 68.8 µM)	25 (≈ 68.8 µM)	4.82	7.24	–	–
CC(C)CCC[C@@H](C)[C@H]1CC[C@@]2(C)C(=O)[C@@H](N3CCN(C)CC3)CC[C@]12C	25 (≈ 66.4 µM)	inactive	25 (≈ 66.4 µM)	25 (≈ 66.4 µM)	–	–	–	–
Clc1ccccc1C(c1ccccc1)(c1ccccc1)n1ccnc1 [CLOTRIMAZOLE]	2.5 (≈ 7.25 µM)	–	0.5 (≈ 1.45 µM)	1 (≈ 2.9 µM)	–	–	–	–
CC(C)CCC[C@@H](C)[C@H]1CC[C@@]2(C)[C@H](O)[C@@H](NCc3cccc(Cl)c3)CC[C@]12C	25 (≈ 59.5 µM)	inactive	25 (≈ 59.5 µM)	25 (≈ 59.5 µM)	–	–	–	–
CC(C)CCC[C@@H](C)[C@H]1CC[C@@]2(C)[C@@H](O)[C@@H](N3CC(C)OC(C)C3)CC[C@]12C (mixture of isomers)	25	–	25	25	–	–	–	–
CC(C)CCC[C@@H](C)[C@H]1CC[C@@]2(C)[C@H](O)[C@@H](NCc3cccc(Cl)c3Cl)CC[C@]12C	25 (≈ 55 µM)	inactive	25 (≈ 55 µM)	25 (≈ 55 µM)	–	–	–	–
CC(C)CCC[C@@H](C)[C@H]1CC[C@@]2(C)[C@H](O)[C@@H](NCc3ccoc3)CC[C@]12C	25 (≈ 66.6 µM)	inactive	25 (≈ 66.6 µM)	25 (≈ 66.6 µM)	–	–	–	–
C=CCCCN(Cc1ccccc1)[C@H]1CC[C@]2(C)[C@@H]([C@H](C)CCCC(C)C)CC[C@@]2(C)[C@H]1O	25 (≈ 55.1 µM)	–	25 (≈ 55.1 µM)	25 (≈ 55.1 µM)	4.77	7.09	–	–
CC(C)CCC[C@@H](C)[C@H]1CC[C@@]2(C)[C@@H](O)[C@@H](NCc3ccc(I)o3)CC[C@]12C	25 (≈ 49.9 µM)	–	25 (≈ 49.9 µM)	25 (≈ 49.9 µM)	–	–	–	–
CC(C)CCC[C@@H](C)[C@H]1CC[C@@]2(C)C(=O)[C@@H](NCc3cccnc3)CC[C@]12C	25 (≈ 65 µM)	inactive	25 (≈ 65 µM)	25 (≈ 65 µM)	–	–	–	–
Cc1cccc(N[C@H]2CC[C@]3(C)[C@@H]([C@H](C)CCCC(C)C)CC[C@@]3(C)[C@H]2O)c1C (mixture of isomers)	25	–	25	25	–	–	–	–

SMILES	MIC (Nakaseomyces glabratus) [µg/mL]	inhibition [1]	MIC (Saccharomyces cerevisiae) [µg/mL]	MIC (Yarrowia lipolytica) [µg/mL]	pIC50 (HL-60)	pIC50 [1]	Ratio IC50 [2]	inhibition [3]
CC(C)CCC[C@@H](C)[C@H]1CC[C@@]2(C)[C@H](O)[C@@H](NCc3ccc(Cl)cc3Cl)CC[C@]12C	25 (≈ 55 µM)	inactive	25 (≈ 55 µM)	25 (≈ 55 µM)	–	–	–	–
C=CCCCN(C)[C@H]1CC[C@]2(C)[C@@H]([C@H](C)CCCC(C)C)CC[C@@]2(C)[C@H]1O	25 (≈ 66.2 µM)	–	25 (≈ 66.2 µM)	25 (≈ 66.2 µM)	5.15	7.74	390	–
Cc1cccc(N[C@H]2CC[C@]3(C)[C@@H]([C@H](C)CCCC(C)C)CC[C@@]3(C)C2=O)c1C	25 (≈ 62.9 µM)	inactive	25 (≈ 62.9 µM)	25 (≈ 62.9 µM)	–	–	–	–
CC(C)CCC[C@@H](C)[C@H]1CC[C@@]2(C)[C@@H](O)[C@@H](N(C)Cc3ccccc3)CC[C@]12C	25 (≈ 62.6 µM)	–	25 (≈ 62.6 µM)	25 (≈ 62.6 µM)	5.15	7.96	636	–
CC(C)CCC[C@@H](C)[C@H]1CC[C@@]2(C)[C@H](O)[C@@H](NCc3ccccc3)CC[C@]12C	25 (≈ 64.8 µM)	inactive	25 (≈ 64.8 µM)	25 (≈ 64.8 µM)	–	–	–	–
CC(C)CCC[C@@H](C)[C@H]1CC[C@@]2(C)[C@H](O)[C@@H](NCc3ccc(I)o3)CC[C@]12C	25 (≈ 49.9 µM)	inactive	25 (≈ 49.9 µM)	25 (≈ 49.9 µM)	–	–	–	–
CC(C)CCC[C@@H](C)[C@H]1CC[C@@]2(C)[C@@H](O)[C@@H](NCc3ccoc3)CC[C@]12C	25 (≈ 66.6 µM)	–	25 (≈ 66.6 µM)	25 (≈ 66.6 µM)	–	–	–	–
CC(C)CCC[C@@H](C)[C@H]1CC[C@@]2(C)[C@@H](O)[C@@H](N3CCN(C)CC3)CC[C@]12C	25 (≈ 66 µM)	–	25 (≈ 66 µM)	25 (≈ 66 µM)	–	–	–	–
CC(C)CCC[C@@H](C)[C@H]1CC[C@@]2(C)[C@@H](O)[C@@H](NCc3ccccc3)CC[C@]12C	25 (≈ 64.8 µM)	–	25 (≈ 64.8 µM)	25 (≈ 64.8 µM)	5.10	7.82	–	–
CC(C)CCC[C@@H](C)[C@H]1CC[C@@]2(C)[C@@H](O)[C@@H](NCc3cccc(Cl)c3Cl)CC[C@]12C	25 (≈ 55 µM)	–	25 (≈ 55 µM)	25 (≈ 55 µM)	–	–	–	–
CC(C)CCC[C@@H](C)[C@H]1CC[C@@]2(C)[C@@H](O)[C@@H](N(Cc3ccccc3)Cc3ccccc3)CC[C@]12C	25 (≈ 52.5 µM)	–	25 (≈ 52.5 µM)	25 (≈ 52.5 µM)	4.57	< 6.00	–	–
COc1ccc(CN[C@H]2CC[C@]3(C)[C@@H]([C@H](C)CCCC(C)C)CC[C@@]3(C)[C@H]2O)cc1	25 (≈ 60.1 µM)	–	25 (≈ 60.1 µM)	25 (≈ 60.1 µM)	–	–	–	–
CC(C)CCC[C@@H](C)[C@H]1CC[C@@]2(C)[C@@H](O)[C@@H](NCc3cccnc3)CC[C@]12C	25 (≈ 64.7 µM)	–	25 (≈ 64.7 µM)	25 (≈ 64.7 µM)	–	–	–	–
CC/C(=C(\c1ccccc1)c1ccc(OCCN(C)C)cc1)c1ccccc1	–	–	–	–	–	–	–	Active
CC(C)CCC[C@@H](C)[C@H]1CC[C@@]2(C)C(=O)[C@@H](N(C)C)CC[C@]12C	25 (≈ 77.7 µM)	inactive	25 (≈ 77.7 µM)	25 (≈ 77.7 µM)	–	–	–	–
CCN[C@H]1CC[C@]2(C)[C@@H]([C@H](C)CCCC(C)C)CC[C@@]2(C)[C@H]1O	25 (≈ 77.3 µM)	–	25 (≈ 77.3 µM)	25 (≈ 77.3 µM)	–	–	–	–
CC(C)CCC[C@@H](C)[C@H]1CC[C@@]2(C)[C@@H](O)[C@@H](NCc3cccc(Cl)c3)CC[C@]12C	25 (≈ 59.5 µM)	–	25 (≈ 59.5 µM)	25 (≈ 59.5 µM)	–	–	–	–
